In ChEMBL document CHEMBL4138315, “Synthesis and Evaluation of a Novel Bivalent Selective Antagonist for the Mu-Delta Opioid Receptor Heterodimer that Reduces Morphine Withdrawal in Mice” (J Med Chem, 2018):
Calls of active or inactive are those of the source. No cut-off for these calls is given here. Where a SMILES comes first, the peptide text is derived from it. [ ]: non-standard residue; d: D form. ξ: configuration not given here. d2Nal = N[C@H](Cc1ccc2ccccc2c1)C(=O)O; ξTic = O=C(O)C1Cc2ccccc2CN1

Key:
[1] = target: T1, Opioid receptors; mu & delta (Homo sapiens, UniProt P41143+P35372); test: (§1) Antagonist activity at human mu-delta opioid receptor heterodimer expressed in CHO cell membranes assessed as inhibition of CYM51010-induced [35S]-GTPgammaS binding at high site fraction preincubated for 5 mins followed by CYM51010 and [35S]-GTPgammaS addition measured after 80 mins relative to control; type: functional
Summary of the method: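 35S-GTPγS coupling in MDOR-CHO membranes: 5 min antagonist pre-incubation, then 1 µM CYM51010 plus 0.1 nM 35S-GTPγS, 30°C for 80 min, filtration and scintillation read. A 3-variable 2-site antagonist fit gave FHIGH, the fraction of the high-potency site. N = 3-4 independent experiments.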

[2] = target: T1, Opioid receptors; mu & delta; test: Antagonist activity at human mu-delta opioid receptor heterodimer expressed in CHO cell membranes assessed as inhibition of CYM51010-induced [35S]-GTPgammaS binding at high site fraction preincubated for 5 mins followed by CYM51010 and [35S]-GTPgammaS addition measured after 80 mins; type: functional
Summary of the method: (§2)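 Membranes from CHO cells stably expressing human opioid receptor (N-terminal tagged) were preincubated 5 min with antagonist concentration curves, then given 1 µM CYM51010 and 0.1 nM 35S-GTPγS; 30°C, 80 min, GF/B filtration, scintillation counting. Normalized to CYM51010 alone (100%) and vehicle (0%). Fits: 1-site for MOR/DOR (IC50), 2-site for MDOR (IC50HIGH). N = 3-4, duplicate, mean ± SEM.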

[3] = target: T1, Opioid receptors; mu & delta; test: Displacement of [3H]-diprenorphine from human mu-delta opioid receptor heterodimer expressed in CHO cell membranes at high site fraction after 80 mins by scintillation counting analysis relative to control
[4] = target: T1, Opioid receptors; mu & delta; test: Displacement of [3H]-diprenorphine from human mu-delta opioid receptor expressed in CHO cell membranes after 80 mins by scintillation counting analysis
Summary of the method: (§3)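 Competition binding on MOR-, DOR- or MDOR-CHO membranes used a fixed 3H-diprenorphine level against competitor concentration curves; 30°C, 80 min, GF/B filtration, scintillation counting. Nonspecific binding defined with 500 nM each DMT-Tic-Ala-OH and CTAP. Ki was derived from IC50 and the 3H-diprenorphine KD in each line; MDOR data fitted with a 2-site model. N = 3-4, mean ± SEM.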

Homo sapiens [5] = species: Homo sapiens; test: Selectivity ratio of IC50H for human mu-delta opioid receptor heterodimer expressed in CHO cell membranes to IC50 for human DOR expressed in CHO cell membranes; type: cell-based
Homo sapiens [6] = species: Homo sapiens; test: Selectivity ratio of KiH for human mu-delta opioid receptor heterodimer expressed in CHO cell membranes to Ki for human DOR expressed in CHO cell membranes; type: cell-based
[7] = target: T1, Opioid receptors; mu & delta; test: Antagonist activity at human mu-delta opioid receptor heterodimer expressed in CHO cell membranes assessed as inhibition of DAMGO-induced [35S]-GTPgammaS binding preincubated for 5 mins followed by DAMGO and [35S]-GTPgammaS addition measured after 80 mins; type: functional
Summary of the method: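 MDOR-CHO membranes were preincubated 5 min with antagonist concentration curve, then 1 µM DAMGO and 0.1 nM 35S-GTPγS were added. Incubated 30°C, 80 min; filter harvest, scintillation counting. Normalized to agonist alone and vehicle. N = 3 independent experiments in duplicate.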

[8] = target: T2, Delta-type opioid receptor (Homo sapiens, UniProt P41143); test: Displacement of [3H]-diprenorphine from human DOR expressed in CHO cell membranes after 80 mins by scintillation counting analysis; summary of the method: as §3
[9] = target: T2, Delta-type opioid receptor; test: Antagonist activity at human DOR expressed in CHO cell membranes assessed as inhibition of CYM51010-induced [35S]-GTPgammaS binding preincubated for 5 mins followed by CYM51010 and [35S]-GTPgammaS addition measured after 80 mins; type: functional; summary of the method: as §2
[10] = target: Kappa-type opioid receptor (Homo sapiens) (UniProt P41145); test: Antagonist activity at human KOR expressed in CHO cell membranes assessed as inhibition of U50488-induced [35S]-GTPgammaS binding preincubated for 5 mins followed by U50488 and [35S]-GTPgammaS addition measured after 80 mins; type: functional
Summary of the method: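 KOR-CHO membranes (human receptor, N-terminal tag), antagonist concentration curve preincubated 5 min, then 1 µM U50,488 plus 0.1 nM 35S-GTPγS added. Incubated 30°C, 80 min; filtration and scintillation counting. Vehicle 0.1% DMSO in assay buffer with 0.1% BSA. Normalized to agonist alone (100%) and vehicle (0%). One-site curve fit; N = 3 independent experiments in duplicate.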

Mus musculus = species: Mus musculus; test: Antinociceptive activity in CD1 mouse assessed as reduction in CYM51010-induced nociception at 10 nmol pretreated for 5 mins followed by CYM51010 injection measured up to 2 hrs by tail flick assay; type: functional, organism-based
[11] = target: T1, Opioid receptors; mu & delta; test: as §1, with “fraction at 100 uM” for “fraction”; type: functional
Mu-type opioid receptor [12] = target: T3, Mu-type opioid receptor (Homo sapiens, UniProt P35372); test: Antagonist activity at human MOR expressed in CHO cell membranes assessed as inhibition of CYM51010-induced [35S]-GTPgammaS binding preincubated for 5 mins followed by CYM51010 and [35S]-GTPgammaS addition measured after 80 mins; type: functional; summary of the method: as §2
Mu-type opioid receptor [13] = target: T3, Mu-type opioid receptor; test: Displacement of [3H]-diprenorphine from human MOR expressed in CHO cell membranes after 80 mins by scintillation counting analysis; summary of the method: as §3

T2 sequence (P41143 whole entry): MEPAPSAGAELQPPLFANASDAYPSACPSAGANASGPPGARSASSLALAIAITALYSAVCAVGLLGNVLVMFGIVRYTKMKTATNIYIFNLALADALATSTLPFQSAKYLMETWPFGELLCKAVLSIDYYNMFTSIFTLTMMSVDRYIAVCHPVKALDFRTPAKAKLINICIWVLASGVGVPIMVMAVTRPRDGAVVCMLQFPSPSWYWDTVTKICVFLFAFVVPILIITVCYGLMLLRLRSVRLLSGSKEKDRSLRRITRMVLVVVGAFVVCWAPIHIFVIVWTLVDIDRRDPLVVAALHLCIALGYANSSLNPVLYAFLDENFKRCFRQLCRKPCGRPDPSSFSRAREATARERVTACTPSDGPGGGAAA
T3 sequence (P35372 whole entry): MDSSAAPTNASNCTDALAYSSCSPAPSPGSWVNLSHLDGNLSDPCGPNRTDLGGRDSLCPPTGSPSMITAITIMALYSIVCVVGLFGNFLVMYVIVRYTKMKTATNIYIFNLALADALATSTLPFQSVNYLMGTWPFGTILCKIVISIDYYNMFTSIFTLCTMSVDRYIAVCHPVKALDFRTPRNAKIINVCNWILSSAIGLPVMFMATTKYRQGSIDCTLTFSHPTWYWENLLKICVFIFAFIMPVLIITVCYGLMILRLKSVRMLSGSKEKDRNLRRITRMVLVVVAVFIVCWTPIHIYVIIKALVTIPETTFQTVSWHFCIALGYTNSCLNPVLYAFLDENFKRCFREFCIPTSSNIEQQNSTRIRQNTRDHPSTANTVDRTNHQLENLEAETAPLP
T1 sequence (P35372 whole entry, looked up): as the sequence (P35372 whole entry) above
T1 sequence (P41143 whole entry, looked up): as the sequence (P41143 whole entry) above
Chain of Kappa-type opioid receptor (Homo sapiens) (P41145 whole entry): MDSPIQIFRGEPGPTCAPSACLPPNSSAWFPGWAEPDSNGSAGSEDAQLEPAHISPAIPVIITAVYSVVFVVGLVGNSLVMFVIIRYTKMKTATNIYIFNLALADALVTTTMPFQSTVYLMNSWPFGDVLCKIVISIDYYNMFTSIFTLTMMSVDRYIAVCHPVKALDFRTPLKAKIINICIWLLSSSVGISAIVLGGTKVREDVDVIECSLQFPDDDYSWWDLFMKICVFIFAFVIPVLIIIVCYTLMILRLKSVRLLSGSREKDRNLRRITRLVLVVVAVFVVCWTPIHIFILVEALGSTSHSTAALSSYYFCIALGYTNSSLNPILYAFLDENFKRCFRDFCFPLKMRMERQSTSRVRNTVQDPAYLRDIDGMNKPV

Imax [3] [%]	KiH [4] [nM]	IC50 ([9]; cho) [nM]	IC50 (Mu-type opioid receptor [12]; cho) [nM]	Ki (Mu-type opioid receptor [13]; cho) [nM]	SMILES	Imax [1] [%]	IC50H [2] [nM]	Ratio IC50 (Homo sapiens [5])	Ratio Ki (Homo sapiens [6])	Ki ([8]; cho) [nM]	further results
–	–	–	–	–	N[C@@H](Cc1ccc(O)cc1)C(=O)N1Cc2ccccc2CC1C(=O)O (stereo partly specified) (H-Tyr-[ξTic]-OH)	44	250	–	–	–	IC50 [7]: 36.9 nM; Ki [8]: 230 nM; IC50 [9]: 100 nM; inhibition [10]: inactive; Activity (Mus musculus): inactive
–	–	–	–	–	NCCCC[C@@H](NC(=O)CCCNC(=O)CNC(=O)[C@H]1Cc2ccccc2CN1C(=O)[C@@H](N)Cc1ccc(O)cc1)C(=O)O	28	170	–	–	–	–
–	–	–	–	–	NCCCC[C@H](NC(=O)CCCNC(=O)CNC(=O)[C@@H]1Cc2ccccc2CN1C(=O)[C@@H](N)Cc1ccc(O)cc1)C(=O)O	–	–	–	–	250	–
9	1.3	–	–	–	N[C@@H](Cc1ccc(O)cc1)C(=O)N1Cc2ccccc2C[C@@H]1C(=O)NCC(=O)NCCCC(=O)N[C@H](CCCCNC(=O)CCNC(=O)CNC(=O)[C@@H](Cc1cccc2ccccc12)NC(=O)[C@H](Cc1ccccc1)NC(=O)[C@@H]1CCCN1C(=O)[C@@H](N)Cc1ccc(O)cc1)C(=O)O	43	1.6	43	78	–	–
15	8.1	–	–	–	N[C@@H](Cc1ccc(O)cc1)C(=O)N1Cc2ccccc2C[C@@H]1C(=O)NCC(=O)NCCC(=O)NCCCCCC(=O)N[C@H](CCCCNC(=O)CCCCCNC(=O)CNC(=O)[C@@H](Cc1cccc2ccccc12)NC(=O)[C@H](Cc1ccccc1)NC(=O)[C@@H]1CCCN1C(=O)[C@@H](N)Cc1ccc(O)cc1)C(=O)O	41	20	5	35	–	–
–	–	–	–	–	NC(=O)[C@@H](Cc1ccc2ccccc2c1)NC(=O)[C@H](Cc1ccccc1)NC(=O)[C@@H]1CCCN1C(=O)[C@@H](N)Cc1ccc(O)cc1 (H-YPF[d2Nal]-NH2)	–	> 1000	–	–	–	IC50 [7]: >= 3333 nM; Imax [11]: 0.43%; IC50 (Mu-type opioid receptor [12]): > 1000 nM; inhibition [10]: inactive; Ki (Mu-type opioid receptor [13]): > 1000 nM
–	–	58	> 1000	> 1000	N[C@@H](Cc1ccc(O)cc1)C(=O)N1Cc2ccccc2C[C@H]1C(=O)NCC(=O)NCCCCC(=O)N[C@@H](CCCCNC(=O)CNC(=O)[C@@H](Cc1cccc2ccccc12)NC(=O)[C@H](Cc1ccccc1)NC(=O)[C@@H]1CCCN1C(=O)[C@@H](N)Cc1ccc(O)cc1)C(=O)O	–	–	–	–	120	–
12	2	–	–	–	N[C@@H](Cc1ccc(O)cc1)C(=O)N1Cc2ccccc2C[C@@H]1C(=O)NCC(=O)NCCCCC(=O)N[C@H](CCCCNC(=O)CNC(=O)[C@@H](Cc1cccc2ccccc12)NC(=O)[C@H](Cc1ccccc1)NC(=O)[C@@H]1CCCN1C(=O)[C@@H](N)Cc1ccc(O)cc1)C(=O)O	39	2.1	28	58	–	–
–	–	68	> 1000	> 1000	N[C@@H](Cc1ccc(O)cc1)C(=O)N1Cc2ccccc2C[C@H]1C(=O)NCC(=O)NCCCC(=O)N[C@@H](CCCCNC(=O)CCNC(=O)CNC(=O)[C@@H](Cc1cccc2ccccc12)NC(=O)[C@H](Cc1ccccc1)NC(=O)[C@@H]1CCCN1C(=O)[C@@H](N)Cc1ccc(O)cc1)C(=O)O	–	–	–	–	98	–
–	–	100	> 1000	> 1000	N[C@@H](Cc1ccc(O)cc1)C(=O)N1Cc2ccccc2C[C@H]1C(=O)NCC(=O)NCCC(=O)NCCCCCC(=O)N[C@@H](CCCCNC(=O)CCCCCNC(=O)CNC(=O)[C@@H](Cc1cccc2ccccc12)NC(=O)[C@H](Cc1ccccc1)NC(=O)[C@@H]1CCCN1C(=O)[C@@H](N)Cc1ccc(O)cc1)C(=O)O	–	–	–	–	290	–

SMILES	Imax [3] [%]	KiH [4] [nM]	IC50 ([9]; cho) [nM]	IC50 (Mu-type opioid receptor [12]; cho) [nM]	Ki (Mu-type opioid receptor [13]; cho) [nM]	Imax [1] [%]	IC50H [2] [nM]	Ratio IC50 (Homo sapiens [5])	Ratio Ki (Homo sapiens [6])	Ki ([8]; cho) [nM]	further results
N[C@@H](Cc1ccc(O)cc1)C(=O)N1Cc2ccccc2C[C@@H]1C(=O)NCC(=O)NCC(=O)N[C@H](CCCCNC(=O)CNC(=O)[C@@H](Cc1cccc2ccccc12)NC(=O)[C@H](Cc1ccccc1)NC(=O)[C@@H]1CCCN1C(=O)[C@@H](N)Cc1ccc(O)cc1)C(=O)O	12	2.5	–	–	–	43	3.4	17	110	–	–
N[C@@H](Cc1ccc(O)cc1)C(=O)N1Cc2ccccc2C[C@@H]1C(=O)NCC(=O)NCC(=O)NCCCCCC(=O)NCCC(=O)N[C@H](CCCCNC(=O)CCNC(=O)CCCCCNC(=O)CCNC(=O)CNC(=O)[C@@H](Cc1cccc2ccccc12)NC(=O)[C@H](Cc1ccccc1)NC(=O)[C@@H]1CCCN1C(=O)[C@@H](N)Cc1ccc(O)cc1)C(=O)O	12	16	–	–	–	37	48	2	15	–	–
N[C@@H](Cc1ccc(O)cc1)C(=O)N1Cc2ccccc2C[C@H]1C(=O)NCC(=O)NCC(=O)N[C@@H](CCCCNC(=O)CNC(=O)[C@@H](Cc1cccc2ccccc12)NC(=O)[C@H](Cc1ccccc1)NC(=O)[C@@H]1CCCN1C(=O)[C@@H](N)Cc1ccc(O)cc1)C(=O)O	–	–	58	> 1000	> 1000	–	–	–	–	270	–
N[C@@H](Cc1ccc(O)cc1)C(=O)N1Cc2ccccc2C[C@H]1C(=O)NCC(=O)NCC(=O)NCCCCCC(=O)NCCC(=O)N[C@@H](CCCCNC(=O)CCNC(=O)CCCCCNC(=O)CCNC(=O)CNC(=O)[C@@H](Cc1cccc2ccccc12)NC(=O)[C@H](Cc1ccccc1)NC(=O)[C@@H]1CCCN1C(=O)[C@@H](N)Cc1ccc(O)cc1)C(=O)O	–	–	94	> 1000	> 1000	–	–	–	–	230	–
